Consider 14 compounds from ChEMBL document CHEMBL1250476, “Synthesis and antifungal evaluation of novel triazole derivatives as inhibitors of cytochrome P450 14alpha-demethylase” (2010).

The term MIC denotes the lowest concentration found to suppress growth.

Converted amounts (≈) assume the structure as drawn.

Type in all cases: functional
The subject of assay [1] is Candida albicans. The assay can be described thus: Antifungal activity against Candida albicans SC5314 after 24 hrs by micro-broth dilution method. The conditions noted are these: SC5314, 24 h. A digest of the protocol: (§1)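 Broth microdilution per NCCLS on Candida albicans. Compounds were dissolved in DMSO, serially diluted in growth medium, inoculated and incubated at 35 °C. Growth was read at 24 h, and MIC80 was taken as the first well with about 80% growth reduction relative to the drug-free control. Values are the mean of three replicates.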
Background: Broth dilution looks for growth in wells or tubes with falling amounts of substance.

Assay [2] concerns Candida albicans. The assay is described as follows: Antifungal activity against Candida albicans Y0109 after 24 hrs by micro-broth dilution method. The conditions noted are these: Y0109, 24 h. A digest of the protocol: as §1
Another assay concerns Cryptococcus neoformans. The assay is described as follows: Antifungal activity against Cryptococcus neoformans after 72 hrs by micro-broth dilution method. The gist of the method: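 Cryptococcus neoformans tested by NCCLS micro-broth dilution. Compounds were dissolved in DMSO, serially diluted in medium, inoculated and incubated at 35 °C. MIC80 was read at 72 h as the first well showing approximately 80% growth reduction compared with the drug-free well. Values are the mean of three replicate tests.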

For the next assay, the system named is Candida parapsilosis. The assay can be described thus: Antifungal activity against Candida parapsilosis by micro-broth dilution method. The following applies: Lodderomyces parapsilosis. The gist of the method:
(§2)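 MIC80 by broth microdilution in 96-well format following NCCLS. Compounds were dissolved in DMSO, serially diluted in growth medium, inoculated and incubated at 35 °C. The endpoint was the first well with about 80% growth reduction versus the drug-free well. Values are means of three replicate tests.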

A further assay deals with Candida tropicalis. The assay can be described thus: Antifungal activity against Candida tropicalis by micro-broth dilution method. A digest of the protocol: as §2
In the next assay the test system is Trichophyton rubrum. The assay is described as follows: Antifungal activity against Trichophyton rubrum by micro-broth dilution method. A digest of the protocol: as §2
In another assay the test system is Kluyveromyces marxianus. The assay is described as follows: Antifungal activity against Candida kefyr by micro-broth dilution method. A digest of the protocol: as §2
The subject of a further assay is Aspergillus fumigatus. The assay is described as follows: Antifungal activity against Aspergillus fumigatus by micro-broth dilution method. A digest of the protocol: as §2

For `N#Cc1ccc(Cn2cc(CN(CC(O)(Cn3cncn3)c3ccc(F)cc3F)C3CC3)nn2)cc1` (configuration not stated), the MIC with Candida albicans [1] was 1 µg/mL (≈ 2.04 µM); against Candida albicans [2] it was 0.0625 µg/mL (≈ 0.127 µM); in the assay on Cryptococcus neoformans, 64 µg/mL (≈ 130 µM); in the assay with Candida parapsilosis it was 4 µg/mL (≈ 8.15 µM); against Candida tropicalis, 4 µg/mL (≈ 8.15 µM); against Trichophyton rubrum, 4 µg/mL (≈ 8.15 µM). Moreover, the MIC against Kluyveromyces marxianus is 1 µg/mL (≈ 2.04 µM); against Aspergillus fumigatus, over 64 µg/mL.

For `OC(CN(Cc1cn(Cc2ccc(Br)cc2)nn1)C1CC1)(Cn1cncn1)c1ccc(F)cc1F` (configuration not stated), the MIC in the assay on Candida albicans [1] was 0.25 µg/mL (≈ 0.459 µM); with Candida albicans [2], 0.0156 µg/mL (≈ 0.0287 µM); in the assay with Cryptococcus neoformans, 16 µg/mL (≈ 29.4 µM); in the assay on Candida parapsilosis, 1 µg/mL (≈ 1.84 µM); in the assay on Candida tropicalis, 0.5 µg/mL (≈ 0.918 µM); in the assay with Trichophyton rubrum it was 1 µg/mL (≈ 1.84 µM). Also, the MIC is 0.0156 µg/mL (≈ 0.0287 µM) in the assay on Kluyveromyces marxianus and over 64 µg/mL against Aspergillus fumigatus.

With `OC(CN(Cc1cn(Cc2cccc(F)c2)nn1)C1CC1)(Cn1cncn1)c1ccc(F)cc1F` (configuration not stated), the MIC with Candida albicans [1] was under 0.125 µg/mL; against Candida albicans [2], 0.0625 µg/mL (≈ 0.129 µM); with Cryptococcus neoformans, over 64 µg/mL; with Candida parapsilosis, under 0.125 µg/mL; against Candida tropicalis, under 0.125 µg/mL; with Trichophyton rubrum, under 0.125 µg/mL. The MIC was found to be 0.0156 µg/mL (≈ 0.0323 µM) in the assay with Kluyveromyces marxianus and 64 µg/mL (≈ 132 µM) against Aspergillus fumigatus.

On to `CC(=O)N1CCN(c2ccc(OCC3COC(Cn4ccnc4)(c4ccc(Cl)cc4Cl)O3)cc2)CC1` (configuration not stated) [KETOCONAZOLE], for which the MIC against Candida albicans [1] is under 0.125 µg/mL; with Candida albicans [2] it was under 0.125 µg/mL; with Cryptococcus neoformans, 0.5 µg/mL (≈ 0.941 µM); against Candida parapsilosis, under 0.125 µg/mL; against Candida tropicalis, under 0.125 µg/mL; in the assay with Trichophyton rubrum, under 0.125 µg/mL. Besides, the MIC with Kluyveromyces marxianus came out at 0.0625 µg/mL (≈ 0.118 µM); against Aspergillus fumigatus, 0.125 µg/mL (≈ 0.235 µM).

Take `CC(C)N(Cc1cn(Cc2ccccc2Br)nn1)CC(O)(Cn1cncn1)c1ccc(F)cc1F` (configuration not stated): the minimal inhibitory concentration (MIC) is under 0.125 µg/mL against Candida albicans [1]; 0.0156 µg/mL (≈ 0.0285 µM) against Candida albicans [2]; 1 µg/mL (≈ 1.83 µM) with Cryptococcus neoformans; under 0.125 µg/mL against Candida parapsilosis; under 0.125 µg/mL with Candida tropicalis; under 0.125 µg/mL against Trichophyton rubrum. The MIC against Kluyveromyces marxianus is 0.0156 µg/mL (≈ 0.0285 µM); in the assay on Aspergillus fumigatus, 16 µg/mL (≈ 29.3 µM).

`OC(CN(Cc1cn(Cc2c(Cl)cccc2Cl)nn1)C1CC1)(Cn1cncn1)c1ccc(F)cc1F` (configuration not stated): the MIC with Candida albicans [1] amounted to 4 µg/mL (≈ 7.49 µM); in the assay on Candida albicans [2], 0.0625 µg/mL (≈ 0.117 µM); with Cryptococcus neoformans it was 64 µg/mL (≈ 120 µM); in the assay on Candida parapsilosis, 4 µg/mL (≈ 7.49 µM); with Candida tropicalis, 4 µg/mL (≈ 7.49 µM); against Trichophyton rubrum, 1 µg/mL (≈ 1.87 µM). For the same compound, the minimal inhibitory concentration (MIC) in the assay with Kluyveromyces marxianus was 0.25 µg/mL (≈ 0.468 µM); against Aspergillus fumigatus it was over 64 µg/mL.

Turning to `CC(C)N(Cc1cn(Cc2cccc(F)c2)nn1)CC(O)(Cn1cncn1)c1ccc(F)cc1F` (configuration not stated), the MIC against Candida albicans [1] was under 0.125 µg/mL; against Candida albicans [2] it was 0.0156 µg/mL (≈ 0.0321 µM); with Cryptococcus neoformans, 4 µg/mL (≈ 8.24 µM); in the assay with Candida parapsilosis, 0.25 µg/mL (≈ 0.515 µM); against Candida tropicalis it was under 0.125 µg/mL; with Trichophyton rubrum it was under 0.125 µg/mL. The MIC against Kluyveromyces marxianus is 0.0625 µg/mL (≈ 0.129 µM); against Aspergillus fumigatus, over 64 µg/mL.

On to `CC(C)(C)c1ccc(Cn2cc(CN(CC(O)(Cn3cncn3)c3ccc(F)cc3F)C3CC3)nn2)cc1` (configuration not stated), for which the MIC in the assay with Candida albicans [1] is 0.0625 µg/mL (≈ 0.12 µM); with Candida albicans [2] it was under 0.125 µg/mL; with Cryptococcus neoformans, 4 µg/mL (≈ 7.67 µM); with Candida parapsilosis, 0.25 µg/mL (≈ 0.479 µM); against Candida tropicalis it was 16 µg/mL (≈ 30.7 µM); with Trichophyton rubrum, 4 µg/mL (≈ 7.67 µM). The MIC is 1 µg/mL (≈ 1.92 µM) in the assay with Kluyveromyces marxianus and over 64 µg/mL against Aspergillus fumigatus.

As for `O=[N+]([O-])c1ccc(Cn2cc(CN(CC(O)(Cn3cncn3)c3ccc(F)cc3F)C3CC3)nn2)cc1` (configuration not stated), the MIC with Candida albicans [1] is under 0.125 µg/mL; against Candida albicans [2], 0.25 µg/mL (≈ 0.49 µM); in the assay on Cryptococcus neoformans, 16 µg/mL (≈ 31.3 µM); in the assay with Candida parapsilosis it was 1 µg/mL (≈ 1.96 µM); against Candida tropicalis, 0.25 µg/mL (≈ 0.49 µM); in the assay on Trichophyton rubrum, 0.5 µg/mL (≈ 0.979 µM). The MIC in the assay on Kluyveromyces marxianus was 0.0039 µg/mL (≈ 0.00764 µM); with Aspergillus fumigatus, over 64 µg/mL.

Regarding `OC(CN(Cc1cn(Cc2ccccc2F)nn1)C1CC1)(Cn1cncn1)c1ccc(F)cc1F` (configuration not stated), the MIC against Candida albicans [1] came to 0.5 µg/mL (≈ 1.03 µM); in the assay with Candida albicans [2], 0.0625 µg/mL (≈ 0.129 µM); in the assay on Cryptococcus neoformans, 8 µg/mL (≈ 16.5 µM); against Candida parapsilosis, 1 µg/mL (≈ 2.07 µM); against Candida tropicalis, 0.5 µg/mL (≈ 1.03 µM); in the assay on Trichophyton rubrum it was 0.25 µg/mL (≈ 0.517 µM). Also, the figures for the MIC against Kluyveromyces marxianus and against Aspergillus fumigatus were 0.0156 µg/mL (≈ 0.0323 µM) and over 64 µg/mL, respectively.

On to `OC(CN(Cc1cn(Cc2cccc(Br)c2)nn1)C1CC1)(Cn1cncn1)c1ccc(F)cc1F` (configuration not stated), for which the MIC in the assay with Candida albicans [1] worked out at 0.0156 µg/mL (≈ 0.0287 µM); with Candida albicans [2] it was 0.0156 µg/mL (≈ 0.0287 µM); in the assay on Cryptococcus neoformans, 0.25 µg/mL (≈ 0.459 µM); against Candida parapsilosis it was 0.25 µg/mL (≈ 0.459 µM); against Candida tropicalis, 4 µg/mL (≈ 7.35 µM); against Trichophyton rubrum, 0.25 µg/mL (≈ 0.459 µM). Also, the MIC in the assay with Kluyveromyces marxianus was 0.0625 µg/mL (≈ 0.115 µM); against Aspergillus fumigatus, over 64 µg/mL.

Consider `OC(CN(Cc1cn(Cc2ccccc2Cl)nn1)C1CC1)(Cn1cncn1)c1ccc(F)cc1F` (configuration not stated), for which the MIC against Candida albicans [1] is under 0.125 µg/mL; in the assay on Candida albicans [2], 0.0625 µg/mL (≈ 0.125 µM); in the assay with Cryptococcus neoformans, 4 µg/mL (≈ 8 µM); against Candida parapsilosis, 0.25 µg/mL (≈ 0.5 µM); in the assay with Candida tropicalis it was under 0.125 µg/mL; in the assay with Trichophyton rubrum it was under 0.125 µg/mL. Further, the results for the MIC in the assay with Kluyveromyces marxianus and in the assay on Aspergillus fumigatus were 0.0156 µg/mL (≈ 0.0312 µM) and over 64 µg/mL, respectively.

For `CC(C)N(Cc1cn(C2CCCCC2)nn1)CC(O)(Cn1cncn1)c1ccc(F)cc1F` (configuration not stated), the MIC with Candida albicans [1] is under 0.125 µg/mL; against Candida albicans [2], 0.0625 µg/mL (≈ 0.136 µM); against Cryptococcus neoformans, 16 µg/mL (≈ 34.8 µM); with Candida parapsilosis, 2 µg/mL (≈ 4.35 µM); in the assay with Candida tropicalis it was 0.5 µg/mL (≈ 1.09 µM); against Trichophyton rubrum it was 1 µg/mL (≈ 2.18 µM). For the same compound, the figures for the MIC against Kluyveromyces marxianus and against Aspergillus fumigatus were 0.25 µg/mL (≈ 0.544 µM) and over 64 µg/mL, respectively.

In the case of `CCCCCCCCCCCCCCCCn1cc(CN(CC(O)(Cn2cncn2)c2ccc(F)cc2F)C(C)C)nn1` (configuration not stated), the MIC was under 0.125 µg/mL in the assay on Candida albicans [1]; 0.0625 µg/mL (≈ 0.104 µM) against Candida albicans [2]; 2 µg/mL (≈ 3.32 µM) against Cryptococcus neoformans; 0.5 µg/mL (≈ 0.831 µM) in the assay with Candida parapsilosis; under 0.125 µg/mL against Candida tropicalis; 0.25 µg/mL (≈ 0.415 µM) in the assay on Trichophyton rubrum. For the same compound, the MIC with Kluyveromyces marxianus was 0.25 µg/mL (≈ 0.415 µM); against Aspergillus fumigatus it was over 64 µg/mL.
